In ChEMBL document CHEMBL1139304, “Synthesis, antichagasic in vitro evaluation, cytotoxicity assays, molecular modeling and SAR/QSAR studies of a 2-phenyl-3-(1-phenyl-1H-pyrazol-4-yl)-acrylic acid benzylidene-carbohydrazide series” (Bioorg Med Chem, 2009):
Active and inactive are the calls of the source. The calls are words filed in the database; no cut-off is given here.

What was measured:
Trypanosoma cruzi [1] = experiment: Trypanocidal activity against Trypanosoma cruzi Y in Swiss albino mouse blood after 24 hrs; format: functional, organism-based
In short: (§1)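 Blood was drawn by cardiac puncture from Swiss albino mice infected with T. cruzi Y strain at peak parasitaemia (day 7). It was diluted with healthy mouse blood to 2.10⁶ forms/mL. Compounds from DMSO stocks were tested at 100, 250 and 500, in triplicate, at 4 °C. Parasites were counted after 24 h against infected blood with matched DMSO. IC50 was converted to molar pIC50.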

[2] = Cytotoxicity against BALB/c mouse peritoneal cavity cells at 100 ug/mL after 20 hrs by MTT assay; format: cell-based
In short: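 Peritoneal cells came from male Balb/c mice (18–25 g). They were washed in RPMI and resuspended in RPMI with 10% FBS and antibiotics, with viable cells counted by Trypan blue. Cells at 2 × 10⁵/well were held 30 min at 37 °C, 5% CO₂, exposed to compound for 20 h, then given MTT for 4 h. Formazan was dissolved in DMSO and read at 490 nm. Viability was taken as % of control OD, with ≥5% death counted as cytotoxic.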

Trypanosoma cruzi [3] = experiment: Trypanocidal activity against Trypanosoma cruzi Y in Swiss albino mouse blood at 500 ug/mL after 24 hrs; format: functional, organism-based; in short: as §1

SMILES	IC50 (Trypanosoma cruzi [1]; read-out: IC50) [µM]	IC50 (Trypanosoma cruzi [1]; read-out: pIC50 (converted)) [µM]	Activity [2] [%]	IC50 (Trypanosoma cruzi [3])	pIC50 (Trypanosoma cruzi [3])
N#Cc1ccc(/C=N/NC(=O)/C(=C/c2cnn(-c3ccccc3)c2)c2ccccc2)cc1	1870	1860	0	–	–
CCOc1ccc(/C=N/NC(=O)/C(=C/c2cnn(-c3ccccc3)c2)c2ccccc2)cc1	380	380	0	–	–
CSc1ccc(/C=N/NC(=O)/C(=C/c2cnn(-c3ccccc3)c2)c2ccccc2)cc1	440	437	22.8	–	–
O=C(N/N=C/c1ccc([N+](=O)[O-])cc1)/C(=C/c1cnn(-c2ccccc2)c1)c1ccccc1	30	28.2	19.4	–	–
COc1ccc(/C=N/NC(=O)/C(=C/c2cnn(-c3ccccc3)c2)c2ccc(F)cc2)cc1	340	339	14.8	–	–
O=C(N/N=C/c1ccccc1)/C(=C/c1cnn(-c2ccccc2)c1)c1ccccc1	190	191	4	–	–
COc1ccc(/C(=C\c2cnn(-c3ccccc3)c2)C(=O)N/N=C/c2ccc(C#N)cc2)cc1	1310	1320	14.35	–	–
O=C(N/N=C/c1ccc(F)cc1)/C(=C/c1cnn(-c2ccccc2)c1)c1ccccc1	2440	2450	0	–	–
O=C(N/N=C/c1ccccc1)/C(=C/c1cnn(-c2ccccc2)c1)c1ccc(F)cc1	7830	7760	0	–	–
CN(C)c1ccc(/C=N/NC(=O)/C(=C/c2cnn(-c3ccccc3)c2)c2ccc(F)cc2)cc1	890	891	12.2	–	–
N#Cc1ccc(/C=N/NC(=O)/C(=C/c2cnn(-c3ccccc3)c2)c2ccc(F)cc2)cc1	50	53.7	0	–	–
CN(C)c1ccc(/C=N/NC(=O)/C(=C/c2cnn(-c3ccccc3)c2)c2ccc(O)cc2)cc1	1880	1860	12.94	–	–
COc1ccc(/C=N/NC(=O)/C(=C/c2cnn(-c3ccccc3)c2)c2ccccc2)cc1	1510	1510	0	–	–
CN(C)c1ccc(/C=N/NC(=O)/C(=C/c2cnn(-c3ccccc3)c2)c2ccc(Br)cc2)cc1	700	708	0	–	–
COc1ccc(/C(=C\c2cnn(-c3ccccc3)c2)C(=O)N/N=C/c2ccc([N+](=O)[O-])cc2)cc1	980	977	11.22	–	–
COc1ccc(/C(=C\c2cnn(-c3ccccc3)c2)C(=O)N/N=C/c2ccc(Br)cc2)cc1	930	933	0	–	–
N#Cc1ccc(/C=N/NC(=O)/C(=C/c2cnn(-c3ccccc3)c2)c2ccc(C(F)(F)F)cc2)cc1	590	589	0	–	–
O=C(N/N=C/c1ccc(Br)cc1)/C(=C/c1cnn(-c2ccccc2)c1)c1ccc(C(F)(F)F)cc1	620	617	0	–	–
O=C(N/N=C/c1ccc(O)cc1)/C(=C/c1cnn(-c2ccccc2)c1)c1ccccc1	760	759	12.32	–	–
O=C(N/N=C/c1ccccc1)/C(=C/c1cnn(-c2ccccc2)c1)c1ccc(Br)cc1	–	–	–	Not Active	inactive
O=C(N/N=C/c1ccccc1)/C(=C/c1cnn(-c2ccccc2)c1)c1ccc(O)cc1	1360	1350	9.64	–	–
CN(C)c1ccc(/C=N/NC(=O)/C(=C/c2cnn(-c3ccccc3)c2)c2ccccc2)cc1	200	200	0	–	–
O=C(N/N=C/c1ccc(Cl)cc1)/C(=C/c1cnn(-c2ccccc2)c1)c1ccccc1	8590	8510	0	–	–
CN(C)c1ccc(/C=N/NC(=O)/C(=C/c2cnn(-c3ccccc3)c2)c2ccc(C(F)(F)F)cc2)cc1	920	912	23.07	–	–
NNC(=O)/C(=C/c1cnn(-c2ccccc2)c1)c1ccccc1	2810	2820	0	–	–
O=C(N/N=C/c1ccc([N+](=O)[O-])cc1)/C(=C/c1cnn(-c2ccccc2)c1)c1ccc(C(F)(F)F)cc1	750	741	0	–	–
COc1ccc(/C(=C\c2cnn(-c3ccccc3)c2)C(=O)N/N=C/c2ccc(O)cc2)cc1	1420	1410	12.04	–	–
O=C(N/N=C/c1ccc(Br)cc1)/C(=C/c1cnn(-c2ccccc2)c1)c1ccccc1	1500	1510	14.35	–	–
